For orientation: inhibition means the change of the read-out against control, counted positive when it falls. A low value points to a weak effect.

For one experiment, the target named is T1, Prostaglandin G/H synthase 1 (Homo sapiens, UniProt P23219). Kind of experiment: In vitro average percent inhibition of human prostaglandin G/H synthase 1 (COX-1) at a concentration of 100 uM.
T1 sequence (P23219 whole entry): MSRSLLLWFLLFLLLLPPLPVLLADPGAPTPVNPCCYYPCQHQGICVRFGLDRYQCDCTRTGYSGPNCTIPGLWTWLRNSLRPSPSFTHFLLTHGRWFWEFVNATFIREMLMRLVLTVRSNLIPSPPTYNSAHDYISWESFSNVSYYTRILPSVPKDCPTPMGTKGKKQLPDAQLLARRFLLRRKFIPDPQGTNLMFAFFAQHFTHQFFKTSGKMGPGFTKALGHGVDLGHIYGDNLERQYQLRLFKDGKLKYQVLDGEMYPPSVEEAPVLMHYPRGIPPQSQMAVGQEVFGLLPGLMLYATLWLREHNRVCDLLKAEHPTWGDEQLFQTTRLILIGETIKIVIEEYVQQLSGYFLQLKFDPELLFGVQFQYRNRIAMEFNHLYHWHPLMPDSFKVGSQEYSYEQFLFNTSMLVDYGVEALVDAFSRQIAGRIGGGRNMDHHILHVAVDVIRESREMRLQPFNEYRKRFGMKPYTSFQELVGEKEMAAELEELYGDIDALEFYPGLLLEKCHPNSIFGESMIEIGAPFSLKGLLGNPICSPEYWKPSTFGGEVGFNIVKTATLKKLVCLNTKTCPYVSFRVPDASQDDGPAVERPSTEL
Details: not given
In short, it runs like this: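 Supplied recombinant human COX-1 (5 units) preincubated 2 min at 25 °C in 0.1 M Tris-HCl pH 8.0 with 5 mM EDTA, 2 mM phenol and heme; compound or DMSO added, 20 min at 25 °C; started with 10 mM arachidonic acid stock, 2 min at 37 °C; stopped with HCl, SnCl2 reduction; prostaglandins by EIA; percent inhibition versus solvent control.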
Compound `CS(=O)(=O)c1ccc(-c2cc3c(cc2C(=O)c2cc(F)cc(F)c2)OCO3)cc1` displayed an inhibition of 50%.
Compound `CS(=O)(=O)c1ccc(-c2cc3c(cc2C(=O)c2cccc(Cl)c2)OCO3)cc1` registered an inhibition of 90%.
On the same count and under the same terms, the result for `CS(=O)(=O)c1ccc(-c2cc3c(cc2Cc2cccc(F)c2)OCO3)cc1` reads 25%; that for `CS(=O)(=O)c1ccc(-c2cc3c(cc2C(=O)C2CCCCC2)OCO3)cc1`, 55%; that for `CS(=O)(=O)c1ccc(-c2cc3c(cc2Cc2ccccc2F)OCO3)cc1`, 75%.
Turning to `COc1cccc(C(=O)c2cc3c(cc2-c2ccc(S(C)(=O)=O)cc2)OCO3)c1`, the inhibition worked out at 95%.
Still for that read-out and setting: the result for `Cc1ccc(F)c(C(=O)c2cc3c(cc2-c2ccc(S(C)(=O)=O)cc2)OCO3)c1` reads 90%; that for `COc1cccc(Cc2cc3c(cc2-c2ccc(S(C)(=O)=O)cc2)OCO3)c1`, 35%.
For `CS(=O)(=O)c1ccc(-c2cc3c(cc2Cc2cccc(Cl)c2)OCO3)cc1`, the inhibition is 65%.
The same measure, in the same setting: with `Cc1ccc(F)c(Cc2cc3c(cc2-c2ccc(S(C)(=O)=O)cc2)OCO3)c1` the figure was 40%; with `CS(=O)(=O)c1ccc(-c2cc3c(cc2C(=O)c2ccccc2F)OCO3)cc1`, 70%; with `Cc1ccc(C(=O)c2cc3c(cc2-c2ccc(S(C)(=O)=O)cc2)OCO3)cc1`, 60%.
The compound `Cc1cccc(Cc2cc3c(cc2-c2ccc(S(C)(=O)=O)cc2)OCO3)c1` yielded an inhibition of 10%.
`CS(=O)(=O)c1ccc(-c2cc3c(cc2C(=O)c2ccc(F)cc2)OCO3)cc1` displayed an inhibition of 95%.

The target in the next experiment is T2, Prostaglandin G/H synthase 2 (Homo sapiens) (UniProt P35354).
T2 sequence (whole entry): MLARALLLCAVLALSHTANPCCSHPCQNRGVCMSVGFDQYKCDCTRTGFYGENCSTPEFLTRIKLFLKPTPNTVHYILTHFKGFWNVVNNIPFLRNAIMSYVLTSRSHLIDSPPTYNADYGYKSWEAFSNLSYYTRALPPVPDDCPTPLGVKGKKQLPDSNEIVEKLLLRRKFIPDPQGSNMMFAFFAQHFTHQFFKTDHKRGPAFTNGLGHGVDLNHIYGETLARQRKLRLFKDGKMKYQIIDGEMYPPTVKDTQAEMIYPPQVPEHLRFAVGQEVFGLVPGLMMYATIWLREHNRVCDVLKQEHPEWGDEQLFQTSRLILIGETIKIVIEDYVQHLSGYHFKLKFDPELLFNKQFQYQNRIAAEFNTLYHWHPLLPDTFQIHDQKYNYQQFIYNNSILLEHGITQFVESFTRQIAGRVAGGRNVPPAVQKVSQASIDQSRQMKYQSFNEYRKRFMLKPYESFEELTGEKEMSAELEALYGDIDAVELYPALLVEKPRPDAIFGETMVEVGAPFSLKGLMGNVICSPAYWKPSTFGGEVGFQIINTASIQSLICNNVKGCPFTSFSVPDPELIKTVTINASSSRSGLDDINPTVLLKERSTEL
The conditions noted are these: at 10 µM.
For `CS(=O)(=O)c1ccc(-c2cc3c(cc2C(O)c2ccccc2)OCO3)cc1` (stereo not given), the inhibition is 0%.
Consider `Cc1cccnc1C(=O)c1cc2c(cc1-c1ccc(S(C)(=O)=O)cc1)OCO2`, for which the inhibition worked out at 10%.
The same measure, in the same setting: with `CS(=O)(=O)c1ccc(-c2cc3c(cc2CN2CCC(O)CC2)OCO3)cc1` the figure was 25%; with `CS(=O)(=O)c1ccc(-c2cc3c(cc2C(=O)N2CCOCC2)OCO3)cc1`, 10%.
The same measure, in the same setting: the result for `CS(=O)(=O)c1ccc(-c2cc3c(cc2CN2CCCC(CO)C2)OCO3)cc1` (stereo not given) reads 30%; that for `CS(=O)(=O)c1ccc(-c2cc3c(cc2CN2CCCCC2CO)OCO3)cc1` (stereo not given), 30%; that for `CCOC(=O)C1CCCN(Cc2cc3c(cc2-c2ccc(S(C)(=O)=O)cc2)OCO3)C1` (stereo not given), 40%.
Same read-out and setting: with `CS(=O)(=O)c1ccc(-c2cc3c(cc2C(=O)N2CCCCC2)OCO3)cc1` the figure was 40%; with `CS(=O)(=O)c1ccc(-c2cc3c(cc2C(=O)N2CCCC2)OCO3)cc1`, 20%; with `CN1CCN(C(=O)c2cc3c(cc2-c2ccc(S(C)(=O)=O)cc2)OCO3)CC1`, 15%.
In turn, `CS(=O)(=O)c1ccc(-c2cc3c(cc2CN2CCCCC2)OCO3)cc1` had an inhibition of 30%.
The same measure, in the same setting: with `CS(=O)(=O)c1ccc(-c2cc3c(cc2C(=O)c2cccnc2)OCO3)cc1` the figure was 20%.

The target in a further experiment is T1, Prostaglandin G/H synthase 1. The conditions noted are these: at 100 µM.
For `CS(=O)(=O)c1ccc(-c2cc3c(cc2C(O)c2ccccc2)OCO3)cc1` (stereo not given), the inhibition is 0%.
Compound `Cc1cccnc1C(=O)c1cc2c(cc1-c1ccc(S(C)(=O)=O)cc1)OCO2` showed an inhibition of 0%.
In turn, `CS(=O)(=O)c1ccc(-c2cc3c(cc2CN2CCC(O)CC2)OCO3)cc1` came in with an inhibition of 0%.
Still for that read-out and setting: the result for `CS(=O)(=O)c1ccc(-c2cc3c(cc2C(=O)N2CCOCC2)OCO3)cc1` reads 10%.
Same read-out and setting: the result for `CS(=O)(=O)c1ccc(-c2cc3c(cc2CN2CCCC(CO)C2)OCO3)cc1` (stereo not given) reads 0%; that for `CS(=O)(=O)c1ccc(-c2cc3c(cc2CN2CCCCC2CO)OCO3)cc1` (stereo not given), 0%.
Compound `CCOC(=O)C1CCCN(Cc2cc3c(cc2-c2ccc(S(C)(=O)=O)cc2)OCO3)C1` (stereo not given) gave an inhibition of 10%.
Take `CS(=O)(=O)c1ccc(-c2cc3c(cc2C(=O)N2CCCCC2)OCO3)cc1`: the inhibition worked out at 15%.
The same measure, in the same setting: the result for `CS(=O)(=O)c1ccc(-c2cc3c(cc2C(=O)N2CCCC2)OCO3)cc1` reads 0%.
Same read-out and setting: with `CN1CCN(C(=O)c2cc3c(cc2-c2ccc(S(C)(=O)=O)cc2)OCO3)CC1` the figure was 15%; with `CS(=O)(=O)c1ccc(-c2cc3c(cc2CN2CCCCC2)OCO3)cc1`, 0%.
`CS(=O)(=O)c1ccc(-c2cc3c(cc2C(=O)c2cccnc2)OCO3)cc1` registered an inhibition of 20%.

For the next experiment, the target named is T2, Prostaglandin G/H synthase 2 (Homo sapiens). As to conditions: at 1 µM.
Turning to `CS(=O)(=O)c1ccc(-c2cc3c(cc2C(O)c2ccccc2)OCO3)cc1` (stereo not given), the inhibition was determined as 0%.
On the same count and under the same terms, with `Cc1cccnc1C(=O)c1cc2c(cc1-c1ccc(S(C)(=O)=O)cc1)OCO2` the figure was 0%; with `CS(=O)(=O)c1ccc(-c2cc3c(cc2CN2CCC(O)CC2)OCO3)cc1`, 10%.
Same read-out and setting: with `CS(=O)(=O)c1ccc(-c2cc3c(cc2C(=O)N2CCOCC2)OCO3)cc1` the figure was 35%; with `CS(=O)(=O)c1ccc(-c2cc3c(cc2CN2CCCC(CO)C2)OCO3)cc1` (stereo not given), 20%.
The same measure, in the same setting: with `CS(=O)(=O)c1ccc(-c2cc3c(cc2CN2CCCCC2CO)OCO3)cc1` (stereo not given) the figure was 25%.
`CCOC(=O)C1CCCN(Cc2cc3c(cc2-c2ccc(S(C)(=O)=O)cc2)OCO3)C1` (stereo not given) had an inhibition of 40%.
In the case of `CS(=O)(=O)c1ccc(-c2cc3c(cc2C(=O)N2CCCCC2)OCO3)cc1`, the inhibition is 20%.
The same measure, in the same setting: the result for `CS(=O)(=O)c1ccc(-c2cc3c(cc2C(=O)N2CCCC2)OCO3)cc1` reads 0%; that for `CN1CCN(C(=O)c2cc3c(cc2-c2ccc(S(C)(=O)=O)cc2)OCO3)CC1`, 20%; that for `CS(=O)(=O)c1ccc(-c2cc3c(cc2CN2CCCCC2)OCO3)cc1`, 0%.
On the same count and under the same terms, with `CS(=O)(=O)c1ccc(-c2cc3c(cc2C(=O)c2cccnc2)OCO3)cc1` the figure was 0%.

(Values after ChEMBL document CHEMBL1145927 (J Med Chem, 2003).)
